These results are taken from ChEMBL document CHEMBL4513216, “Probing the Open Global Health Chemical Diversity Library for Multistage-Active Starting Points for Next-Generation Antimalarials” (ACS Infect Dis, 2020).

The data set in a line: Toxicity liver stage against HepG2, at 10uM. Format: cell-based. More on the design: test concentration 10 uM, cell line HepG2-A16-CD81EGFP. The settings on record: human, HepG2-A16-CD81EGFP cells; read-out: INHIBITION
In outline: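 Uninfected HepG2-A16-CD81EGFP cells, 3 × 10^3 per well, 1536-well, plated on prespotted compound at 10 μM final, parasite-free screening media added to match infected plates; puromycin 10 μM positive, DMSO 0.5% negative; run in parallel with 48 h PbLuc assay at 37 °C, 5% CO2; viability by CellTiter-Glo luminescence, normalized to controls.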
For the compound `O=C(NCCO)c1cc(-c2ccc3c(c2)CCO3)n[nH]1`, the cytotoxicity at 10 µM is -11.9%.

For the compound `Cn1c(CN2CCOCC2)cc(=O)c(O)c1CN1CCCC1`, the cytotoxicity at 10 µM was -1.07%.

As for `COc1ncccc1C(=O)N1CC(c2nc(-c3cccs3)no2)C1`, the cytotoxicity at 10 µM was -21.5%.

Consider `Cc1nccn1-c1ccc(=O)n(CCNC(=O)c2ccccn2)n1`, for which the cytotoxicity at 10 µM was -11.3%.

`CCOCc1cnc2n1CCN(C(=O)C1=CCCC1)C2C` (configuration not stated): the cytotoxicity at 10 µM was -2.42%.

Take `CN(C)CC(=O)N1C[C@@H](Oc2ccccn2)[C@H]2OCCC[C@H]21`: the cytotoxicity at 10 µM turned out to be 9.11%.

In the case of `CCc1ccc(-n2nnc(C(=O)O)c2-c2ccncc2)cc1`, the cytotoxicity at 10 µM was determined as 3.02%.

With `O=C(Cn1ccc2ccc(F)cc21)NCc1ccc(C(=O)O)cc1`, the cytotoxicity at 10 µM is 6.86%.

As to `CC(=O)c1c(O)n(C)c2ccc(F)cc12`, the cytotoxicity at 10 µM amounted to 6.76%.

With `O=C(c1ccsc1)N1CC(C(=O)N2CCOCC2)C2(CCOCC2)C1` (configuration not stated), the cytotoxicity at 10 µM is -1.1%.

`CC(C)c1cc(C(=O)NCCc2nc(-c3ccncc3)n[nH]2)[nH]n1`: the cytotoxicity at 10 µM is -0.01%.

Take `Nc1no[n+]([O-])c1C(=O)NCc1ccco1`: the cytotoxicity at 10 µM was found to be 2.94%.

Consider `Cc1c(CNC2CCN(c3ccccc3OC(F)F)C2)cnn1C` (configuration not stated), for which the cytotoxicity at 10 µM is -1.77%.

For `CC(C)Nc1nnc(SCc2nnc(C(C)(C)C)o2)s1`, the cytotoxicity at 10 µM was -0.386%.

On to `CC(C)c1nc(C2CCCN2C(=O)c2cc(Cl)c[nH]2)no1` (configuration not stated), for which the cytotoxicity at 10 µM was found to be 0.585%.

Take `N#Cc1ccc(S(=O)(=O)NC(=O)C2CC(c3ccccc3)=NO2)cc1` (configuration not stated): the cytotoxicity at 10 µM is 0.462%.

Turning to `CCc1nc(Cn2cncc(Br)c2=O)no1`, the cytotoxicity at 10 µM is -11.8%.

As for `CC1CN(C(=O)c2ccc(C(N)=O)cc2)c2ccc(F)cc2O1` (configuration not stated), the cytotoxicity at 10 µM was 8.07%.

Consider `COc1ccc(Br)cc1S(=O)(=O)N(C)Cc1ccc(N(C)C)cc1`, for which the cytotoxicity at 10 µM was -7.59%.

For the compound `O=C(NCCNc1ncccn1)NCCSC(F)(F)F`, the cytotoxicity at 10 µM turned out to be 5.81%.

Regarding `CSC(C)C(=O)NS(=O)(=O)CCc1ccccc1` (configuration not stated), the cytotoxicity at 10 µM was 2.88%.

Regarding `CC(C)(C)c1nc(CNc2cc3c(cc2Cl)NC(=O)CO3)no1`, the cytotoxicity at 10 µM is -0.438%.

`N#Cc1cccc(OCc2ccoc2C(=O)N2CCCCCC2)c1`: the cytotoxicity at 10 µM came out at 9.91%.

With `CC(=O)c1ccc(C(=O)NCc2ccnc(N(C)C)n2)cc1`, the cytotoxicity at 10 µM was 0.69%.

For the compound `CCN(C)C(=O)NCC1(CN2CCOCC2)CCCCC1`, the cytotoxicity at 10 µM was -5.18%.

For `CCNC(=O)NC(=O)CNC(C)(CC)c1nccs1` (configuration not stated), the cytotoxicity at 10 µM amounted to 7.93%.

On to `CC(=O)c1cccc(OCCCC(=O)N(C)Cc2cscn2)c1`, for which the cytotoxicity at 10 µM came out at 0.175%.

As to `CCc1csc(C2CCCN(C(=O)c3ccncc3)C2)n1` (configuration not stated), the cytotoxicity at 10 µM was 5.9%.

Turning to `CC(C)(CNC(=O)C(C)(C)c1ccccc1F)C(N)=O`, the cytotoxicity at 10 µM was 6.38%.

Consider `CCS(=O)(=O)c1ccccc1C(=O)NCC1Cc2ccccc2O1` (configuration not stated), for which the cytotoxicity at 10 µM is -0.561%.

Consider `O=C(NCCO)NCC(c1ccccc1)N1CCc2sccc2C1` (configuration not stated), for which the cytotoxicity at 10 µM was 1.96%.

As to `CC(NC(=O)Nc1nccs1)c1ccncc1` (configuration not stated), the cytotoxicity at 10 µM was -9.98%.

As for `Cc1ccc(CNC(=O)CN2CCN(CCO)CC2)s1`, the cytotoxicity at 10 µM was 9.03%.

In the case of `Cc1nc(NC(=O)COCC(F)(F)F)ccc1Br`, the cytotoxicity at 10 µM turned out to be 9.44%.

Take `CN(CC(=O)NCC(=O)Nc1ccc(F)cc1)Cc1cccs1`: the cytotoxicity at 10 µM is 0.369%.

Turning to `N#Cc1cccc(S(=O)(=O)NC(=O)COCC(F)(F)F)c1`, the cytotoxicity at 10 µM is -0.828%.

Turning to `CNC(=O)c1cccnc1N1CCC(OCc2ccccc2)CC1`, the cytotoxicity at 10 µM was 2.49%.

For the compound `CCN(Cc1cccc(F)c1)c1ccc2nnnn2n1`, the cytotoxicity at 10 µM was 15.4%.

For the compound `N#Cc1ccc(NCCCOCC2CCCO2)c(F)c1` (configuration not stated), the cytotoxicity at 10 µM came out at 0.536%.

As to `CSC(C)(C)CNC(=O)NCC[S+]([O-])c1ccccc1F` (configuration not stated), the cytotoxicity at 10 µM was -11.6%.

Regarding `Cc1ncoc1C(=O)N1CCn2c(COc3cccnc3)cnc2C1C` (configuration not stated), the cytotoxicity at 10 µM is -8.93%.

Regarding `Cn1cc(-c2nnn3c2COC(CNCC2CCOCC2)C3)cn1` (configuration not stated), the cytotoxicity at 10 µM is 0.171%.

For the compound `Cc1c(C(=O)NCC2CCN(C)C2)n(C)c2c(C)cccc12` (configuration not stated), the cytotoxicity at 10 µM amounted to 10.1%.

Regarding `CSc1ccc(C(=O)C2CCCN(C(=O)CCn3cnnn3)C2)cc1` (configuration not stated), the cytotoxicity at 10 µM stood at 6.03%.

For `CC(=O)Nc1ccc(Cl)c(C(=O)N(C)Cc2nc(C)c[nH]2)c1`, the cytotoxicity at 10 µM was determined as 1.37%.

With `Cc1ccn(CCNc2ncnc3c2CCN(S(C)(=O)=O)CC3)n1`, the cytotoxicity at 10 µM was -3.03%.

For the compound `COc1ccccc1OC1CCN(Cc2cccnc2)CC1`, the cytotoxicity at 10 µM was -1.7%.

For `Cc1cc(C)c2c(C(=O)N(C)C)cc(-c3cnc(N)nc3)nc2c1`, the cytotoxicity at 10 µM was -8.87%.

For `CN1CCC(N(C)C[C@H]2CC[C@@H](Cc3ccc4occc4c3)O2)CC1`, the cytotoxicity at 10 µM is -9.27%.

In the case of `COc1cc(NC2CCS(=O)(=O)CC2)ncn1`, the cytotoxicity at 10 µM was -3.71%.

`COc1ncc(CN(C)C(C)c2cccnc2)cn1` (configuration not stated): the cytotoxicity at 10 µM amounted to 13%.

As to `O=C1CCCN1Cc1nc(-c2ccsc2)no1`, the cytotoxicity at 10 µM was -5.41%.

Consider `CC(C)=CCN1CCc2onc(-c3ccc(F)c(F)c3)c2C1`, for which the cytotoxicity at 10 µM came to 5.67%.

For the compound `CN(Cc1csc(-c2cccs2)n1)Cc1ncccc1C(=O)O`, the cytotoxicity at 10 µM is -11.5%.

Take `CCc1cnc(C)nc1NCC(O)CN1CCCCCC1` (configuration not stated): the cytotoxicity at 10 µM was found to be 3.26%.

In the case of `CCc1cc(NCCc2cc(F)cc(F)c2)n2nccc2n1`, the cytotoxicity at 10 µM was found to be 19.5%.

Consider `Cc1ccc(CN2CCN(Cc3ccc4nonc4c3)CC2=O)cc1`, for which the cytotoxicity at 10 µM was -1.9%.

For `C[C@@H]1CN(Cc2nnc(-c3cccnc3)o2)CC[C@]1(C)O`, the cytotoxicity at 10 µM stood at 10.1%.

Turning to `O=C(Cc1ccccn1)N1CCc2nc(-c3cnccn3)nc(O)c2C1`, the cytotoxicity at 10 µM worked out at 2.83%.

As for `CN(Cc1noc(C2CC2)n1)C1CCCN(c2cccnn2)C1` (configuration not stated), the cytotoxicity at 10 µM is -2.66%.

For `CCn1cc(CN2CCCN(C(=O)CCSC)CC2)cn1`, the cytotoxicity at 10 µM was -1.11%.

Turning to `CCc1c(C(=O)N2CCCC(N(C)C)C2)cnn1C(C)(C)C` (configuration not stated), the cytotoxicity at 10 µM is -0.088%.

Turning to `CCOCCCn1c(NC(=O)c2cc(C)no2)nc2ccccc21`, the cytotoxicity at 10 µM was -5.69%.

In the case of `Cc1cc(C2CCCN2Cc2ccc(S(=O)(=O)N(C)C)o2)on1` (configuration not stated), the cytotoxicity at 10 µM was -4.11%.

`Cc1nn(C)c(N(C)C)c1CNCCCN(C(C)C)S(C)(=O)=O`: the cytotoxicity at 10 µM stood at 1.07%.

Take `CN(C)c1cc2c(nn1)CCN(C(=O)Cc1ccc3c(c1)CCC3)C2`: the cytotoxicity at 10 µM is -5.98%.

Take `Cc1nc(C2CCCN2Cc2ccn(C)c(=O)c2)no1` (configuration not stated): the cytotoxicity at 10 µM was -12.9%.

In the case of `Cn1cnc2c1CCN(Cc1csc(-c3ccco3)n1)C2`, the cytotoxicity at 10 µM is -17.4%.

As for `Cc1ccc(O)c(C(=O)N2CCCC(NC(=O)C(C)C)C2)c1` (configuration not stated), the cytotoxicity at 10 µM is -0.988%.

For the compound `Cc1cnn(CC2CCCN2C(=O)c2ccccc2-n2cccn2)c1` (configuration not stated), the cytotoxicity at 10 µM was -4.16%.

Turning to `COc1ccc(-c2nnc(CNCCn3cc(C)cn3)o2)cc1`, the cytotoxicity at 10 µM was 1.32%.

On to `Cc1cc(C)n(CC2CN(Cc3noc(C)n3)CCO2)n1` (configuration not stated), for which the cytotoxicity at 10 µM was 0.305%.

For the compound `CCCS(=O)(=O)NC1CCN(c2nnc(C)c(C)c2C#N)CC1`, the cytotoxicity at 10 µM was 3.28%.

Turning to `Cc1noc(C(C)C)c1C(=O)NCc1cccc(N(C)C)c1`, the cytotoxicity at 10 µM is -1.91%.

`CN(C)c1cc(CNC(=O)Nc2ccc(S(C)(=O)=O)nc2)ccn1`: the cytotoxicity at 10 µM is 0.71%.

For `CC(C)(C)n1cc(C(=O)N2CCCN(Cc3cccs3)CC2)cn1`, the cytotoxicity at 10 µM was -5.95%.

For `CNc1nc(CNC(=O)Nc2ccccc2SC)cs1`, the cytotoxicity at 10 µM was -7.95%.

Consider `O=C(CCCc1ncc(-c2ccccc2)o1)N1CCN(CCO)CC1`, for which the cytotoxicity at 10 µM was -4.69%.

Take `OC(COc1ccccc1)CN1CCc2c(ncn2C2CC2)C1` (configuration not stated): the cytotoxicity at 10 µM was found to be 2.48%.

Regarding `Cc1cc(C)n(CC2CCCCN2C(=O)c2ccc3nncn3c2)n1` (configuration not stated), the cytotoxicity at 10 µM came out at 0.168%.

For `CC(=O)N1CCN(C(=O)C(C)n2cncn2)CC1` (configuration not stated), the cytotoxicity at 10 µM stood at 1.64%.

Consider `CCc1n[nH]c(C2CN(C(=O)c3ccsc3)CCO2)n1` (configuration not stated), for which the cytotoxicity at 10 µM was determined as 2.24%.

For the compound `CCn1nc(C)cc1C(=O)Nc1cc(F)ccc1OCC1CCCO1` (configuration not stated), the cytotoxicity at 10 µM came to 2.89%.

With `COc1cc(C(C)=O)ccc1OCCNCc1ccco1`, the cytotoxicity at 10 µM is -5.05%.

As to `CN1CCO[C@H]2CN(S(=O)(=O)c3ccc(C#N)cc3)C[C@H]21`, the cytotoxicity at 10 µM is 7.25%.

Consider `Cc1occc1C(=O)N1Cc2nccn2CC(CN2CCOCC2)C1` (configuration not stated), for which the cytotoxicity at 10 µM is -117%.

Consider `Cc1ccccc1N1CC2(CCCCN2CC2CC2)CC1=O` (configuration not stated), for which the cytotoxicity at 10 µM came to 10.4%.

Regarding `CN1C[C@@H]2CN(C(=O)NCc3ccccc3)CCC[C@]2(C(=O)O)C1`, the cytotoxicity at 10 µM was 9.55%.

Take `O=C(NCc1ccco1)[C@@H]1CC[C@@H]2[C@@H](CCN2Cc2ccc(F)cc2)O1`: the cytotoxicity at 10 µM is -0.748%.

With `O=C([C@H]1COC[C@H]2CN(C3CCCC3)C[C@H]21)N1CCCCO1`, the cytotoxicity at 10 µM is -9.47%.

As to `O=C(C1CCC1)N1C[C@@H]2CCN(c3cccnc3)C[C@@H]2C1`, the cytotoxicity at 10 µM was -2.13%.

Consider `CNC(=O)[C@@H](c1ccccc1OC)N1CCC[C@H]1C(=O)NCCN(C)C`, for which the cytotoxicity at 10 µM is -5.12%.

Regarding `CS(=O)(=O)N[C@@H]1CN(Cc2ccco2)C[C@@H]2CCCO[C@@H]21`, the cytotoxicity at 10 µM came out at 6.15%.

Consider `CN(C)[C@@H]1CN(C(=O)Cc2ccc(F)cc2)[C@@H]2CCCO[C@H]12`, for which the cytotoxicity at 10 µM was 3.88%.

For the compound `CO[C@@H]1CCN(Cc2cnn(C)c2)[C@@H]2CN(Cc3cccnc3)C[C@@H]21`, the cytotoxicity at 10 µM was 8.47%.

Take `O=C(Nc1ccccc1)[C@H]1C[C@H]2CN(S(=O)(=O)c3ccccc3)C[C@@H]1O2`: the cytotoxicity at 10 µM stood at 5.8%.

For `CC(C)NC(=O)[C@H]1C[C@H]2CN(C(=O)NCCc3ccccc3)C[C@@H]1O2`, the cytotoxicity at 10 µM is 1.25%.
